*1 amine or outer side, *2 acyl side, *3 side chain or, on linkers, in order; H or OH if unused. Where a SMILES comes first, the peptide text is derived from it. Bridges are numbered along the chain shown (N, C = ends). [ ]: non-standard residue; d: D form. The star is where a group is joined. Staurosporine = CO[C@@H]1[C@H](N(C)*)C[C@H]2O[C@]1(C)n1c3ccccc3c3c4c(c5c6ccccc6n2c5c31)C(=O)NC4; Suc = O=C(CCC(=O)[*:2])[*:1]; Dap = NC[C@H](N)C(=O)O; βAla = NCCC(=O)O

The target in assay [1] is Casein kinase I isoform gamma-2 (Homo sapiens) (UniProt P78368). Nature of the assay: Binding affinity to human CSNK1G2 at 500 nM by cell-based competition binding assay relative to control in presence of DTT. An outline of the steps: (§1)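 Commercial (Ambit) competitive kinase-binding panel of 90 kinases measured the binding profile. Run under reducing conditions of 7.5 mM DTT. Binding is expressed relative to control.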

The target of assay [2] is Serine/threonine-protein kinase PAK 1 (Homo sapiens) (UniProt Q13153). Nature of the assay: Binding affinity to human PAK1 at 500 nM by cell-based competition binding assay relative to control in presence of DTT.
For assay [3], the system named is Serine/threonine-protein kinase B-raf (Homo sapiens), P15056 [V600E]. Kind of assay: Binding affinity to human BRAF V600E mutant at 500 nM by cell-based competition binding assay relative to control in presence of DTT. An outline of the steps: (§2)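 Kinase binding profiling ran on a commercial (Ambit) competitive binding screen against a panel of 90 kinases. The screen used reducing conditions with 7.5 mM DTT. To withstand the DTT, the bivalent ligand was tested as its amide isostere, with the disulfide replaced. A staurosporine derivative carrying a 3 β-alanine linker was run as the reference compound.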
Sequence of Serine/threonine-protein kinase B-raf (Homo sapiens), P15056 [V600E] (P15056 whole entry V600E): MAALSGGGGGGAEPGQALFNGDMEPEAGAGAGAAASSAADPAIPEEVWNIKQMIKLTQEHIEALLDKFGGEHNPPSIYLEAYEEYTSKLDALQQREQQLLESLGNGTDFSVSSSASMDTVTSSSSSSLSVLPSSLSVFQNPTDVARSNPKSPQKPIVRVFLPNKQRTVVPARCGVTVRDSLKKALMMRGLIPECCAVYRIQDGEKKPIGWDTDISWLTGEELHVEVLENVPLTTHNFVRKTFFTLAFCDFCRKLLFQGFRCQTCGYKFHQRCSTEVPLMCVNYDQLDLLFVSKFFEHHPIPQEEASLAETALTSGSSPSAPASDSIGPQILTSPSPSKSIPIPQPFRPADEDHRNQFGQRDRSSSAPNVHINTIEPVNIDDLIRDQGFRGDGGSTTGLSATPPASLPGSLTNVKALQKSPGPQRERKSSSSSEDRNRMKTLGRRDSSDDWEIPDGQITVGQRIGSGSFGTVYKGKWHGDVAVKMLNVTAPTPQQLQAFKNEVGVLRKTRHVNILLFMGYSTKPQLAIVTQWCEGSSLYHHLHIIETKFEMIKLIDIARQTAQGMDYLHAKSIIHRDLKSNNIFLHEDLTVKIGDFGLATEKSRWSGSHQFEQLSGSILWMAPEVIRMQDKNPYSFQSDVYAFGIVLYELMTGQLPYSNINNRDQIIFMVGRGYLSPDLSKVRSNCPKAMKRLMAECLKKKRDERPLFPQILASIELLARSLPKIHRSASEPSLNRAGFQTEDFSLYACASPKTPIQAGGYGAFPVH

Assay [4] has as its target Glycogen synthase kinase-3 beta (Homo sapiens) (UniProt P49841). Kind of assay: Ratio of compound to staurosporine binding affinity to human GSK3-beta in presence of DTT.
Assay [5] deals with Cyclin-dependent kinase 2 (Homo sapiens) (UniProt P24941). Nature of the assay: Binding affinity to human CDK2 at 500 nM by cell-based competition binding assay relative to control in presence of DTT. An outline of the steps:
as §2

The target of assay [6] is Cyclin-dependent kinase 9 (Homo sapiens) (UniProt P50750). Nature of the assay: Binding affinity to human CDK9 at 500 nM by cell-based competition binding assay relative to control in presence of DTT. An outline of the steps:
as §1

Assay [7] concerns the target Dual specificity tyrosine-phosphorylation-regulated kinase 1B (Homo sapiens) (UniProt Q9Y463). Kind of assay: Binding affinity to human DYRK1B at 500 nM by cell-based competition binding assay relative to control in presence of DTT. Put shortly:
as §1

Assay [8] deals with T1, Testis-specific serine/threonine-protein kinase 1 (Homo sapiens) (UniProt Q9BXA7).
T1 sequence (whole entry): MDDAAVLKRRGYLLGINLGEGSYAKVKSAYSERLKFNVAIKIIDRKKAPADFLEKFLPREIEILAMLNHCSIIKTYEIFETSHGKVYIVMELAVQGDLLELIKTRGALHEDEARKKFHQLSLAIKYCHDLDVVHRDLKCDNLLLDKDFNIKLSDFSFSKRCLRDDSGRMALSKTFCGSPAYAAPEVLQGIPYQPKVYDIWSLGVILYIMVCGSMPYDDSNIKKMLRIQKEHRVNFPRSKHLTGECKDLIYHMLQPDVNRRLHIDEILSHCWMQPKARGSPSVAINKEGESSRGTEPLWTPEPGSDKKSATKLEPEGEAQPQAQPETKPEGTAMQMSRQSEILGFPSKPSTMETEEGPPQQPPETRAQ
Nature of the assay: Binding affinity to human TSSK1 at 500 nM by cell-based competition binding assay relative to control in presence of DTT.

Assay [9] concerns the target Epidermal growth factor receptor (Homo sapiens) (UniProt P00533). Kind of assay: Binding affinity to human EGFR at 500 nM by cell-based competition binding assay relative to control in presence of DTT. Put shortly:
as §1

In assay [10] the target is Mitogen-activated protein kinase 8 (Homo sapiens) (UniProt P45983). Kind of assay: Binding affinity to human JNK1 at 200 nM by cell-based competition binding assay relative to control in presence of DTT. Put shortly:
(§3)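 Competition binding screen (Ambit) across a panel of 90 kinases, scoring test ligand displacement of each kinase's binding relative to control. The screen ran under reducing conditions with 7.5 mM DTT.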

Assay [11] deals with Glycogen synthase kinase-3 beta (Homo sapiens) (UniProt P49841). Kind of assay: Binding affinity to human GSK3-beta at 200 nM by cell-based competition binding assay relative to control in presence of DTT. Put shortly:
as §1

Assay [12] has as its target Phosphatidylinositol 4,5-bisphosphate 3-kinase catalytic subunit alpha isoform (Homo sapiens) (UniProt P42336). Kind of assay: Binding affinity to human PIK3Calpha at 200 nM by cell-based competition binding assay relative to control in presence of DTT.
Assay [13] deals with Angiopoietin-1 receptor (Homo sapiens) (UniProt Q02763). Nature of the assay: Binding affinity to human TIE2 at 200 nM by cell-based competition binding assay relative to control in presence of DTT.
Assay [14] deals with Focal adhesion kinase 1 (Homo sapiens) (UniProt Q05397). Nature of the assay: Binding affinity to human PTK2 at 200 nM by cell-based competition binding assay relative to control in presence of DTT.
Sequence of Focal adhesion kinase 1 (Homo sapiens) (Q05397 2-1052 limits assumed): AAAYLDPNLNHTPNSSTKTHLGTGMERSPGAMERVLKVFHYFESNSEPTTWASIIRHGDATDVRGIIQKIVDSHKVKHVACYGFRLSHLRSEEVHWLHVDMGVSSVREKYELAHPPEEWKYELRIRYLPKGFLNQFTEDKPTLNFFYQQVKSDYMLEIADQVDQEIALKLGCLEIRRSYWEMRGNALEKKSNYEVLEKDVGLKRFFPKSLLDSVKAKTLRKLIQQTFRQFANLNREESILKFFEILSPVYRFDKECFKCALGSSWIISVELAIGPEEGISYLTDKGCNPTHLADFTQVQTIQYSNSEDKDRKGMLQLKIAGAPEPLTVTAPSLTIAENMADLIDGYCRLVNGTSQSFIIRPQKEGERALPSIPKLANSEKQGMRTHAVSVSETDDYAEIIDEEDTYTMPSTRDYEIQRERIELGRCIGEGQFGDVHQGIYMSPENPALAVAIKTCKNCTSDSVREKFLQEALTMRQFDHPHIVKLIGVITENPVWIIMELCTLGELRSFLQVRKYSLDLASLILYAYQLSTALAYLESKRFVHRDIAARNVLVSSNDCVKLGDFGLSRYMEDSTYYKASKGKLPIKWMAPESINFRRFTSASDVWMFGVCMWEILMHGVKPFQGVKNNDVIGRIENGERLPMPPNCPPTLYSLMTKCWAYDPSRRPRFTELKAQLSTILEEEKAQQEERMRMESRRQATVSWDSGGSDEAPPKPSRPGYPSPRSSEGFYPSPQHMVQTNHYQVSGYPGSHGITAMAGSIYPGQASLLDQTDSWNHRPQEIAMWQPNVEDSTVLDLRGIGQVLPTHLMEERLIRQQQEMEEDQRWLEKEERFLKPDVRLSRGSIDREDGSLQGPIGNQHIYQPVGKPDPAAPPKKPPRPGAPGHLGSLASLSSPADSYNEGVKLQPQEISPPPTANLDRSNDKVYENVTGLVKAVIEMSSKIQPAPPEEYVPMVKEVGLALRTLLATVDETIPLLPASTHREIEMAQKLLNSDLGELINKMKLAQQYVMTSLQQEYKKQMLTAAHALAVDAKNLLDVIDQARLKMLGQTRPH
For assay [15], the target named is Serine/threonine-protein kinase pim-2 (Homo sapiens) (UniProt Q9P1W9). Nature of the assay: Binding affinity to human PIM2 at 200 nM by cell-based competition binding assay relative to control in presence of DTT.
Assay [16] has as its target Mitogen-activated protein kinase 14 (Homo sapiens) (UniProt Q16539). Kind of assay: Binding affinity to human p38alpha at 50 nM by cell-based competition binding assay relative to control in presence of DTT.
The target in assay [17] is Cyclin-dependent kinase 2 (Homo sapiens) (UniProt P24941). Kind of assay: Binding affinity to human CDK2 at 50 nM by cell-based competition binding assay relative to control in presence of DTT. An outline of the steps: as §2
For assay [18], the target named is MAP/microtubule affinity-regulating kinase 3 (Homo sapiens) (UniProt P27448). Kind of assay: Binding affinity to human MARK3 at 50 nM by cell-based competition binding assay relative to control in presence of DTT. Put shortly:
as §3

Assay [19] deals with Mitogen-activated protein kinase kinase kinase 9 (Homo sapiens) (UniProt P80192). Kind of assay: Binding affinity to human MLK1 at 50 nM by cell-based competition binding assay relative to control in presence of DTT.
For assay [20], the target named is MAP kinase-interacting serine/threonine-protein kinase 2 (Homo sapiens) (UniProt Q9HBH9). Nature of the assay: Binding affinity to human MKNK2 at 50 nM by cell-based competition binding assay relative to control in presence of DTT.
Sequence of MAP kinase-interacting serine/threonine-protein kinase 2 (Homo sapiens) (Q9HBH9 whole entry, looked up): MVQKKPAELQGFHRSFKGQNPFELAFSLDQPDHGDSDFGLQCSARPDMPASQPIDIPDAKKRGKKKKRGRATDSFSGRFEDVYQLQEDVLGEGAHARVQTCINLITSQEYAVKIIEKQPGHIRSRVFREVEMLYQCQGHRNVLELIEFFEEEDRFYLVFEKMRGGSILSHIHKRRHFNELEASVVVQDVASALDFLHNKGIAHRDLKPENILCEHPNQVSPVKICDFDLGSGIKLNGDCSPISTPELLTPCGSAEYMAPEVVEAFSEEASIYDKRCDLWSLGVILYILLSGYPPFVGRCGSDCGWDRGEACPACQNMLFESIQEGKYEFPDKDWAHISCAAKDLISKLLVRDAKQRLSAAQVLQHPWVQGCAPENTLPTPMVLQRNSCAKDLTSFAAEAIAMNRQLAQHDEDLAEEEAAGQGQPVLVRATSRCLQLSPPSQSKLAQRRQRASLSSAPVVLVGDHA
In assay [21] the target is High affinity nerve growth factor receptor (Homo sapiens) (UniProt P04629). Nature of the assay: Binding affinity to human TRKA at 50 nM by cell-based competition binding assay relative to control in presence of DTT.
Sequence of High affinity nerve growth factor receptor (Homo sapiens) (P04629 33-796 limits assumed): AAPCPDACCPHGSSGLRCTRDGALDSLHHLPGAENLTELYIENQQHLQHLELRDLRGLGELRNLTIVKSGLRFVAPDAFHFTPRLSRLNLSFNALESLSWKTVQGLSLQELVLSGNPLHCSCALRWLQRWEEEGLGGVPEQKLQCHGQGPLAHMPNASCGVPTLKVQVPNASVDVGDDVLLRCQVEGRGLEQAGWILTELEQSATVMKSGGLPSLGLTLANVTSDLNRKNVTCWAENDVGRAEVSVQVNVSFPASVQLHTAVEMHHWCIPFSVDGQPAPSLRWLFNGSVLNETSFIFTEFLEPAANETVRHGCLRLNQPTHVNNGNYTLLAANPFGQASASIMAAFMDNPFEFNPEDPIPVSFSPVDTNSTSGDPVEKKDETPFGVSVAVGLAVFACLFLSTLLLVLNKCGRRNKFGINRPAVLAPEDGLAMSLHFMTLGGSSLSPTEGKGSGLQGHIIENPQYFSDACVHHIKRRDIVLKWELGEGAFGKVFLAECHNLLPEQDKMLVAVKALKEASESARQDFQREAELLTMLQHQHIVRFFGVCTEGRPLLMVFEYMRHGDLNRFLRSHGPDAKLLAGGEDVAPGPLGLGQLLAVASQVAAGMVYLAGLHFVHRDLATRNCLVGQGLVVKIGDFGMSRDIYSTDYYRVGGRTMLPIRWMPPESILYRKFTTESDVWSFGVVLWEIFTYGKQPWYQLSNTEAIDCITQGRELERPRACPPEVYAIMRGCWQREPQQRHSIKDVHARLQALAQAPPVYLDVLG

Sequence of Glycogen synthase kinase-3 beta (Homo sapiens) (P49841 whole entry, looked up): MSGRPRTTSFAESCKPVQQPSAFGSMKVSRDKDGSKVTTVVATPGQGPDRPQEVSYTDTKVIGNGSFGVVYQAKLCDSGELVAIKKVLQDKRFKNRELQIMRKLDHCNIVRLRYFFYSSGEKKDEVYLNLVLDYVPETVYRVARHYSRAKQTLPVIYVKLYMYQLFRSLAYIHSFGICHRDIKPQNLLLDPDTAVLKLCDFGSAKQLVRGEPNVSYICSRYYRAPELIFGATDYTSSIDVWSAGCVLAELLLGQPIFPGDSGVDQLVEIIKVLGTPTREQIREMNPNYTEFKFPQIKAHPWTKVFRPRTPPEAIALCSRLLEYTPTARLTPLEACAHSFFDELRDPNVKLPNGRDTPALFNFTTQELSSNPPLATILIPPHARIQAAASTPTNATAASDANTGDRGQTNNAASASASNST
Sequence of Mitogen-activated protein kinase 8 (Homo sapiens) (P45983 whole entry): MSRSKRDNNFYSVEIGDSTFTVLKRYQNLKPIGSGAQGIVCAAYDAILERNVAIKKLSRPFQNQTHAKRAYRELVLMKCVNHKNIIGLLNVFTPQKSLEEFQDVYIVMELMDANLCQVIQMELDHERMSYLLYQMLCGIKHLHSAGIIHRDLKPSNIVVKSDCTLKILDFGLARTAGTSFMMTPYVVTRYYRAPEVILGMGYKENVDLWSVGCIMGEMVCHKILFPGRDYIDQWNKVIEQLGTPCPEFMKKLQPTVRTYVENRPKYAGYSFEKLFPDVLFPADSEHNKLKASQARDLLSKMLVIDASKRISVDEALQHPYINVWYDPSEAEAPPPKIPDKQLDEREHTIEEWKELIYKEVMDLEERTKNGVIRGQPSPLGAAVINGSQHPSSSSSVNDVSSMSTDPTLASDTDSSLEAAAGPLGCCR
Sequence of Phosphatidylinositol 4,5-bisphosphate 3-kinase catalytic subunit alpha isoform (Homo sapiens) (P42336 whole entry, canonical isoform): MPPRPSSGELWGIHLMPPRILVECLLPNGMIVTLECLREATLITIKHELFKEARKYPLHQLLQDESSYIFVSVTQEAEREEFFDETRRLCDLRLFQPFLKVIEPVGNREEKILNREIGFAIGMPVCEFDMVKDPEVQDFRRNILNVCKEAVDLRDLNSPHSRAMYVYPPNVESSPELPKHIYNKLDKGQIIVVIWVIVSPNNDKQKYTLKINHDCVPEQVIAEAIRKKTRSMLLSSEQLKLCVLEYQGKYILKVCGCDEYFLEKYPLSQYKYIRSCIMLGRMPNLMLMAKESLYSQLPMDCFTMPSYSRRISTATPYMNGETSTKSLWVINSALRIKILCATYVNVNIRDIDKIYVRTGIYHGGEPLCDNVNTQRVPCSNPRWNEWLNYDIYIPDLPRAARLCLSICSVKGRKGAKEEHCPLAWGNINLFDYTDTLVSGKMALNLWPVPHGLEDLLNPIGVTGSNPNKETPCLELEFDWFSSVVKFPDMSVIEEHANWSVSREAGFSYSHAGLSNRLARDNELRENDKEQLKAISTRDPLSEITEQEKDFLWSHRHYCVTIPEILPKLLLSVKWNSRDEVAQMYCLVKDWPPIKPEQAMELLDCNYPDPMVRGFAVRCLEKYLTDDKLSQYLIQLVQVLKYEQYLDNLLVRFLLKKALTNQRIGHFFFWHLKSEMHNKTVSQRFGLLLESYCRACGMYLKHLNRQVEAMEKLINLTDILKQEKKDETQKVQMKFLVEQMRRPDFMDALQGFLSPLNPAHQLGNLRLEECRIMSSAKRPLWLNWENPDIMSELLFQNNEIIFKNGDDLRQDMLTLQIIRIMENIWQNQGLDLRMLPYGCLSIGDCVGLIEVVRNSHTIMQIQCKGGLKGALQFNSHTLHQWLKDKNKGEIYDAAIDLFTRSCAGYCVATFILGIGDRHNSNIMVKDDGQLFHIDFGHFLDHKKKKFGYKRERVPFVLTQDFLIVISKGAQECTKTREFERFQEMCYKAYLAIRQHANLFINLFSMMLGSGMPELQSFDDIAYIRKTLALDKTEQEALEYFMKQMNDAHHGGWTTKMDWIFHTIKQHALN

On to `CO[C@@H]1[C@H](N(C)C(=O)CCC(=O)NCCC(=O)NCCC(=O)NCCC(N)=O)C[C@H]2O[C@]1(C)n1c3ccccc3c3c4c(c5c6ccccc6n2c5c31)C(=O)NC4`, for which the Activity stood at 99% in [1]; 4% in assay [2]; 94% in [3]; 69% in assay [5]; 92% in assay [6]; 5.6% in assay [7]. Further, the Activity stood at 2.6% in [8] and 54% in [9]. Also, the Selectivity ratio in assay [4] came to 7.
Consider `CO[C@@H]1[C@H](N(C)C(=O)CCC(=O)NCCC(=O)NCCC(=O)NCCC(=O)NCCC(=O)NCCC(=O)NCCC(=O)NCCC(=O)N[C@H]2CSSC[C@@H](C(=O)NCC(N)=O)NC(=O)CNC(=O)[C@H](Cc3ccccc3)NC(=O)[C@H](C(C)C)NC(=O)[C@H](CCCNC(=N)N)NC(=O)[C@H](Cc3ccccc3)NC(=O)[C@H](C(C)C)NC2=O)C[C@H]2O[C@]1(C)n1c3ccccc3c3c4c(c5c6ccccc6n2c5c31)C(=O)NC4` ({Staurosporine-Suc-βAla-βAla-βAla-βAla-βAla-βAla-βAla}-CVFRVFGCG-NH2; disulfide 1-8), for which the Activity in assay [10] worked out at 83%; in assay [11], 100%; in assay [12], 89%; in assay [13] it was 65%; in assay [14], 91%; in [15], 100%.
In the case of `CO[C@@H]1[C@H](N(C)C(=O)CCC(=O)NCCC(=O)NCCC(=O)NCCC(=O)NCCC(=O)NCCC(=O)NCCC(=O)NCCC(=O)N[C@H]2CNC(=O)C[C@@H](C(N)=O)NC(=O)CNC(=O)[C@H](Cc3ccccc3)NC(=O)[C@H](C(C)C)NC(=O)[C@H](CCCNC(=N)N)NC(=O)[C@H](Cc3ccccc3)NC(=O)[C@H](C(C)C)NC2=O)C[C@H]2O[C@]1(C)n1c3ccccc3c3c4c(c5c6ccccc6n2c5c31)C(=O)NC4` ({Staurosporine-Suc-βAla-βAla-βAla-βAla-βAla-βAla-βAla}-[Dap]VFRVFGD-NH2; lactam 1-8), the Activity stood at 95% in assay [16]; 100% in [17]; 61% in [18]; 5.5% in [19]; 100% in [20]; 98% in [21].
